From BindingDB's records for doi:10.1016/j.bmcl.2007.06.010 (Institut Henri Beaufour, 2007) come the findings set out here.

Molecules are shown by their SMILES.

This test has as its target Melanocortin receptor 4 (Homo sapiens, UniProt P32245). Description: Displacement of [125I]NDP-alphaMSH from human melanocortin 4 receptor expressed in CHOK1 cells. In outline:
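Membranes from CHO-K1 cells stably expressing human MC1, MC3, MC4 or MC5 receptor, 1–10 µg protein/well, in 50 mM Tris-HCl pH 7.4 with 0.2% BSA, 5 mM MgCl2, 1 mM CaCl2, 0.1 mg/mL bacitracin. Incubated with increasing test compound and 0.1–0.3 nM [125I]NDP-α-MSH, 90–120 min at 37 °C depending on subtype. Filtration on PEI-presoaked GF/C filters, cold buffer washes, radioactivity counted; nonlinear regression; three independent measurements.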

Chain of Melanocortin receptor 4 (P32245 whole entry): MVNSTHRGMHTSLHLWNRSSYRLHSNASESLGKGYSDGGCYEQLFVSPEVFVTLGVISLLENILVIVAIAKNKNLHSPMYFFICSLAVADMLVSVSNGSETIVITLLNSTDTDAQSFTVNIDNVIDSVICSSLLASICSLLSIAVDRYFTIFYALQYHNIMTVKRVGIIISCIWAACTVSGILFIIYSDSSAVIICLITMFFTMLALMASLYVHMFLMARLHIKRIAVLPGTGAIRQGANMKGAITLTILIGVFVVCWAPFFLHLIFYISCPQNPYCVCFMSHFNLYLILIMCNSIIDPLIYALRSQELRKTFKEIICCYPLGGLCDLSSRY

Consider `CC(C)CCN(CCC(C)C)C(=O)c1ccc2nc(NCc3ccccc3)n(CCCN3CCCCC3)c2c1` [2-(benzylamino)-N,N-diisopentyl-3-(3-(piperidin-1-yl)propyl)-3H-benzo[d]imidazole-5-carboxamide], for which the affinity corresponds to a Ki of 17 nM.
